pIC50: −log10 of the molar value.

The first assay concerns Trypanosoma cruzi. Nature of the assay: Percentage of activity against Trypanosoma cruzi at 6.25 uM Concentration.
Settings: not given
It counts as functional. The method in brief:
(§1)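 Mouse peritoneal macrophages, 30 000/well, infected after 24 h with about 100 000 T. cruzi trypomastigotes per well plus 2-fold drug dilutions (12.5–1.56 µM). Incubated 4 days at 37 °C, 5% CO2. Methanol-fixed, Giemsa-stained and scored microscopically as % reduction of total parasite load (free trypomastigotes plus intracellular amastigotes) versus untreated controls.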
Consider `COc1ccc2nc3cc(Cl)ccc3c(NCCCN(CCCNc3c4ccc(Cl)cc4nc4ccc(OC)cc34)C(=O)C(CO)NC(=O)OC(C)(C)C)c2c1` (centres undefined), for which the “Reduction of T. cruzi parasite load” value was found to be 20%.

Turning to `COc1ccc2nc3cc(Cl)ccc3c(NCCCN(CCCNc3c4ccc(Cl)cc4nc4ccc(OC)cc34)C(=O)CNC(=O)OC(C)(C)C)c2c1`, the “Reduction of T. cruzi parasite load” value is given as 40%.

The next assay deals with Trypanosoma brucei. Put plainly: Percentage of activity against Trypanosoma brucei at 1.56 uM. Type of assay: functional.
Settings: not given
The method in brief: (§2)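 Bloodstream-form T. brucei in HMI-9 medium, 10 000 parasites/well, exposed to 12.5, 6.25, 3.13 and 1.56 µM drug for 4 days. Read-out is % inhibition of parasite multiplication. Macrophage toxicity judged on mouse primary peritoneal macrophages.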
With `COc1ccc2nc3cc(Cl)ccc3c(NCCCN(CCCNc3c4ccc(Cl)cc4nc4ccc(OC)cc34)C(=O)C(CO)NC(=O)OC(C)(C)C)c2c1` (centres undefined), the “Percent inhibition of parasite multiplication” value is reported as 100%.

For `COc1ccc2nc3cc(Cl)ccc3c(NCCCN(CCCNc3c4ccc(Cl)cc4nc4ccc(OC)cc34)C(=O)CNC(=O)OC(C)(C)C)c2c1`, the “Percent inhibition of parasite multiplication” value was found to be 100%.

The subject of a further assay is Leishmania infantum. Nature of the assay: Percentage of activity against Leishmania infantum at 1.56 uM. Type of assay: functional.
Settings: not given
The method, boiled down:
(§3)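 Starch-stimulated mouse peritoneal macrophages, 30 000/well, infected after 24 h with spleen-derived L. infantum amastigotes (10:1) together with 2-fold drug dilutions (12.5–1.56 µM). Incubated 7 days at 37 °C, 5% CO2. Wright-stained slides scored microscopically as % reduction of total parasite load or of infected macrophages. Uninfected treated cultures judged microscopically for macrophage toxicity.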
Consider `COc1ccc2nc3cc(Cl)ccc3c(NCCCN(CCCNc3c4ccc(Cl)cc4nc4ccc(OC)cc34)C(=O)C(CO)NC(=O)OC(C)(C)C)c2c1` (centres undefined), for which the “Antileishmanial activity (% reduction of parasite load)” value came to 0%.

As to `COc1ccc2nc3cc(Cl)ccc3c(NCCCN(CCCNc3c4ccc(Cl)cc4nc4ccc(OC)cc34)C(=O)CNC(=O)OC(C)(C)C)c2c1`, the “Antileishmanial activity (% reduction of parasite load)” value worked out at 0%.

In a further assay the test system is Leishmania infantum. Nature of the assay: Percentage of activity against Leishmania infantum 6.25 uM. It counts as functional.
Settings: not given
The method in brief:
as §3
As to `COc1ccc2nc3cc(Cl)ccc3c(NCCCN(CCCNc3c4ccc(Cl)cc4nc4ccc(OC)cc34)C(=O)C(CO)NC(=O)OC(C)(C)C)c2c1` (centres undefined), the “Antileishmanial activity (% reduction of parasite load)” value is reported as 0%.

For `COc1ccc2nc3cc(Cl)ccc3c(NCCCN(CCCNc3c4ccc(Cl)cc4nc4ccc(OC)cc34)C(=O)CNC(=O)OC(C)(C)C)c2c1`, the “Antileishmanial activity (% reduction of parasite load)” value is listed as 60%.

The test system of another assay is Trypanosoma brucei. Put plainly: Percentage of activity against Trypanosoma brucei at 6.25 uM.
Settings: not given
It counts as functional. The method in brief:
as §2
On to `COc1ccc2nc3cc(Cl)ccc3c(NCCCN(CCCNc3c4ccc(Cl)cc4nc4ccc(OC)cc34)C(=O)C(CO)NC(=O)OC(C)(C)C)c2c1` (centres undefined), for which the “Inhibition of parasite multiplication” value was 100%.

For `COc1ccc2nc3cc(Cl)ccc3c(NCCCN(CCCNc3c4ccc(Cl)cc4nc4ccc(OC)cc34)C(=O)CNC(=O)OC(C)(C)C)c2c1`, the “Inhibition of parasite multiplication” value came out at 100%.

In another assay the test system is Plasmodium falciparum. Put plainly: In vitro sensitivity for Plasmodium falciparum FcB1R.
Settings: not given
Type of assay: functional, organism-based. The method in brief: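 Asynchronous P. falciparum cultures in human erythrocytes (0.5% parasitemia, 1% haematocrit) exposed to serially diluted drug for 24 h at 37 °C. [3H]hypoxanthine (0.5 µCi/well) then added for a further 24 h. Uptake compared with drug-free controls on the same plate. IC50 taken from the concentration–response curve, averaged over independent experiments. DMSO ≤0.1%.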
For orientation: pIC50 means the IC50 on a negative log10 scale, so that one unit is a factor of ten. The molecule `COc1ccc2nc3cc(Cl)ccc3c(NCCCN(CCCNc3c4ccc(Cl)cc4nc4ccc(OC)cc34)C(=O)C(CO)NC(=O)OC(C)(C)C)c2c1` (centres undefined) had a pIC50 of 6.61.

Take `COc1ccc2nc3cc(Cl)ccc3c(NCCCN(CCCNc3c4ccc(Cl)cc4nc4ccc(OC)cc34)C(=O)CNC(=O)OC(C)(C)C)c2c1`: the pIC50 is 7.04.

Another assay has as its system Leishmania infantum. Nature of the assay: Percentage of activity against Leishmania infantum at 3.13 uM. Type of assay: functional.
Settings: not given
The method in brief:
as §3
Take `COc1ccc2nc3cc(Cl)ccc3c(NCCCN(CCCNc3c4ccc(Cl)cc4nc4ccc(OC)cc34)C(=O)C(CO)NC(=O)OC(C)(C)C)c2c1` (centres undefined): the “Percent antileishmanial activity (reduction of parasite load)” value was 0%.

As for `COc1ccc2nc3cc(Cl)ccc3c(NCCCN(CCCNc3c4ccc(Cl)cc4nc4ccc(OC)cc34)C(=O)CNC(=O)OC(C)(C)C)c2c1`, the “Percent antileishmanial activity (reduction of parasite load)” value was 40%.

Another assay concerns Trypanosoma brucei. Nature of the assay: Percentage of activity against Trypanosoma brucei at 12.5 uM. It counts as functional.
Settings: not given
The method, boiled down: as §2
Regarding `COc1ccc2nc3cc(Cl)ccc3c(NCCCN(CCCNc3c4ccc(Cl)cc4nc4ccc(OC)cc34)C(=O)C(CO)NC(=O)OC(C)(C)C)c2c1` (centres undefined), the “Inhibition of parasite multiplication” value is 100%.

As to `COc1ccc2nc3cc(Cl)ccc3c(NCCCN(CCCNc3c4ccc(Cl)cc4nc4ccc(OC)cc34)C(=O)CNC(=O)OC(C)(C)C)c2c1`, the “Inhibition of parasite multiplication” value came out at 100%.

For the next assay, the system named is MRC5. Put plainly: Cytotoxicity on MRC-5 cells at 3.13 uM. Conditions: Homo sapiens. Type of assay: functional. The method in brief:
(§4)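 MRC-5 human diploid embryonic lung cells seeded at 5 000/well, washed after 24 h, then given 2-fold drug dilutions (25, 12.5, 6.25, 3.13 µM) in RPMI + 5% FCS, final DMSO below 0.5%. Incubated 7 days at 37 °C, 5% CO2. MTT colorimetric read-out, scored as % reduction of absorbance at 540 nm versus untreated controls.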
On to `COc1ccc2nc3cc(Cl)ccc3c(NCCCN(CCCNc3c4ccc(Cl)cc4nc4ccc(OC)cc34)C(=O)C(CO)NC(=O)OC(C)(C)C)c2c1` (centres undefined), for which the cytotoxicity at 3.13 µM amounted to 0%.

`COc1ccc2nc3cc(Cl)ccc3c(NCCCN(CCCNc3c4ccc(Cl)cc4nc4ccc(OC)cc34)C(=O)CNC(=O)OC(C)(C)C)c2c1` had a cytotoxicity at 3.13 µM of 0%.

A further assay concerns MRC5. Put plainly: Cytotoxicity on MRC-5 cells at 12.5 uM. It counts as functional. The settings on record: Homo sapiens. The method in brief:
as §4
Molecule `COc1ccc2nc3cc(Cl)ccc3c(NCCCN(CCCNc3c4ccc(Cl)cc4nc4ccc(OC)cc34)C(=O)C(CO)NC(=O)OC(C)(C)C)c2c1` (centres undefined) had a cytotoxicity at 12.5 µM of 0%.

As for `COc1ccc2nc3cc(Cl)ccc3c(NCCCN(CCCNc3c4ccc(Cl)cc4nc4ccc(OC)cc34)C(=O)CNC(=O)OC(C)(C)C)c2c1`, the cytotoxicity at 12.5 µM amounted to 100%.

The test system of the next assay is Trypanosoma brucei. Put plainly: Percentage of activity against Trypanosoma brucei at 3.13 uM. It counts as functional.
Settings: not given
The method, boiled down:
as §2
Consider `COc1ccc2nc3cc(Cl)ccc3c(NCCCN(CCCNc3c4ccc(Cl)cc4nc4ccc(OC)cc34)C(=O)C(CO)NC(=O)OC(C)(C)C)c2c1` (centres undefined), for which the Parasite growth inhibition is reported as 100%.

In turn, `COc1ccc2nc3cc(Cl)ccc3c(NCCCN(CCCNc3c4ccc(Cl)cc4nc4ccc(OC)cc34)C(=O)CNC(=O)OC(C)(C)C)c2c1` returned a Parasite growth inhibition of 100%.

A further assay has as its system Trypanosoma cruzi. Nature of the assay: Percentage of activity against Trypanosoma cruzi at 3.13 uM. It counts as functional.
Settings: not given
The method, boiled down:
as §1
With `COc1ccc2nc3cc(Cl)ccc3c(NCCCN(CCCNc3c4ccc(Cl)cc4nc4ccc(OC)cc34)C(=O)C(CO)NC(=O)OC(C)(C)C)c2c1` (centres undefined), the “Reduction of T. cruzi parasite load” value was determined as 0%.

Regarding `COc1ccc2nc3cc(Cl)ccc3c(NCCCN(CCCNc3c4ccc(Cl)cc4nc4ccc(OC)cc34)C(=O)CNC(=O)OC(C)(C)C)c2c1`, the “Reduction of T. cruzi parasite load” value was determined as 0%.

The test system of a further assay is MRC5. Nature of the assay: Cytotoxicity on MRC-5 cells at 6.25 uM. Type of assay: functional. The settings on record: Homo sapiens. The method, boiled down: as §4
`COc1ccc2nc3cc(Cl)ccc3c(NCCCN(CCCNc3c4ccc(Cl)cc4nc4ccc(OC)cc34)C(=O)C(CO)NC(=O)OC(C)(C)C)c2c1` (centres undefined): the cytotoxicity at 6.25 µM came out at 0%.

Molecule `COc1ccc2nc3cc(Cl)ccc3c(NCCCN(CCCNc3c4ccc(Cl)cc4nc4ccc(OC)cc34)C(=O)CNC(=O)OC(C)(C)C)c2c1` displayed a cytotoxicity at 6.25 µM of 20%.

In another assay the test system is Leishmania infantum. Nature of the assay: In Vitro evaluation for the percentage of activity towards Leishmania infantum at 12.5 uM Concentration. Type of assay: functional.
Settings: not given
The method in brief:
as §3
In the case of `COc1ccc2nc3cc(Cl)ccc3c(NCCCN(CCCNc3c4ccc(Cl)cc4nc4ccc(OC)cc34)C(=O)C(CO)NC(=O)OC(C)(C)C)c2c1` (centres undefined), the “Percent inhibition of Leishmania infantum” value is given as 40%.

`COc1ccc2nc3cc(Cl)ccc3c(NCCCN(CCCNc3c4ccc(Cl)cc4nc4ccc(OC)cc34)C(=O)CNC(=O)OC(C)(C)C)c2c1`: the “Percent inhibition of Leishmania infantum” value amounted to 80%.

A further assay deals with MRC5. Nature of the assay: Cytotoxicity on MRC-5 cells at 25 uM. The settings on record: Homo sapiens. It counts as functional. The method in brief: as §4
Consider `COc1ccc2nc3cc(Cl)ccc3c(NCCCN(CCCNc3c4ccc(Cl)cc4nc4ccc(OC)cc34)C(=O)C(CO)NC(=O)OC(C)(C)C)c2c1` (centres undefined), for which the cytotoxicity at 25 µM is 0%.

Molecule `COc1ccc2nc3cc(Cl)ccc3c(NCCCN(CCCNc3c4ccc(Cl)cc4nc4ccc(OC)cc34)C(=O)CNC(=O)OC(C)(C)C)c2c1` had a cytotoxicity at 25 µM of 100%.

The next assay has as its system Trypanosoma cruzi. Put plainly: Percentage of activity against Trypanosoma cruzi at 12.5 uM.
Settings: not given
Type of assay: functional. The method, boiled down:
as §1
Turning to `COc1ccc2nc3cc(Cl)ccc3c(NCCCN(CCCNc3c4ccc(Cl)cc4nc4ccc(OC)cc34)C(=O)C(CO)NC(=O)OC(C)(C)C)c2c1` (centres undefined), the “T. cruzi parasite load reduction” value stood at 80%.

On to `COc1ccc2nc3cc(Cl)ccc3c(NCCCN(CCCNc3c4ccc(Cl)cc4nc4ccc(OC)cc34)C(=O)CNC(=O)OC(C)(C)C)c2c1`, for which the “T. cruzi parasite load reduction” value is 80%.

A further assay has as its system Trypanosoma cruzi. Nature of the assay: Percentage of activity against Trypanosoma cruzi at 1.56 uM. It counts as functional.
Settings: not given
The method, boiled down:
as §1
Molecule `COc1ccc2nc3cc(Cl)ccc3c(NCCCN(CCCNc3c4ccc(Cl)cc4nc4ccc(OC)cc34)C(=O)C(CO)NC(=O)OC(C)(C)C)c2c1` (centres undefined) showed a Parasite load reduction of 0%.

`COc1ccc2nc3cc(Cl)ccc3c(NCCCN(CCCNc3c4ccc(Cl)cc4nc4ccc(OC)cc34)C(=O)CNC(=O)OC(C)(C)C)c2c1` gave a Parasite load reduction of 0%.

The values above are taken from ChEMBL document CHEMBL1133105, “Antimalarial, antitrypanosomal, and antileishmanial activities and cytotoxicity of bis(9-amino-6-chloro-2-methoxyacridines): influence of the linker” (J Med Chem, 2000).
